Assay [1] addresses T1, Histone deacetylase 1 (Homo sapiens, UniProt Q13547). Nature of the assay: Inhibition of HDAC1. A digest of the protocol: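 Epitope-tagged human HDAC1 complex, immuno-purified from stably expressing mammalian cells, tested against a commercial HDAC substrate. IC50 values are means of three experiments.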
The nature of assay [2]: Antiproliferative activity against mouse SC9 cells. The format is functional, cell-based. A digest of the protocol:
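Murine erythroleukemia SC-9 cells were exposed to vehicle or increasing compound concentrations for 48 h, and proliferation was read by MTS assay. IC50 values are means of three experiments.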

The target in assay [3] is T1, Histone deacetylase 1. Put plainly: Inhibition of HDAC1 at 10 uM.

Among the data in ChEMBL document CHEMBL1140662, “Benzo[b]thiophene-based histone deacetylase inhibitors” (Bioorg Med Chem Lett, 2007) are IC50 and inhibition values, retold here.

T1 sequence (Q13547 whole entry): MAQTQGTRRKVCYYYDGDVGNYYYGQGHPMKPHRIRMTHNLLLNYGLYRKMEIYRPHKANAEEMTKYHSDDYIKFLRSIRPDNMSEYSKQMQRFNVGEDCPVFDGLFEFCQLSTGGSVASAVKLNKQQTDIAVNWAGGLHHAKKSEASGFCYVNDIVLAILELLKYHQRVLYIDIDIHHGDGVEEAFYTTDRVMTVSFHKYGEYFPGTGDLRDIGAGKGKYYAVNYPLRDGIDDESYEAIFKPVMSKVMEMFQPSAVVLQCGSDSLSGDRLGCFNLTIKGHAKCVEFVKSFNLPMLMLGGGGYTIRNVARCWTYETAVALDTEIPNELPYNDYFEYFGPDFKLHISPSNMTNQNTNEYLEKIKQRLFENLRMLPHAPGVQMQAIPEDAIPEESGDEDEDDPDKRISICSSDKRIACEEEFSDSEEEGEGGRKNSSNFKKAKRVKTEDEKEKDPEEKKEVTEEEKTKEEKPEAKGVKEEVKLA

Consider `O=C(CCc1ccccc1)Nc1ccc2cc(C(=O)NO)sc2c1`, for which the IC50 – broadly, the concentration that gives 50% inhibition – against Histone deacetylase 1 [1] was found to be 55 nM; in assay [2] it was 5580 nM. In the case of `COC(=O)c1ccc2cc(C(=O)NO)sc2c1`, the IC50 in assay [2] came out at 13900 nM. Take `O=C(NO)c1cc2ccc(CNCCc3ccccc3)cc2s1`: the concentration for half-maximal inhibition (IC50) against Histone deacetylase 1 [1] amounted to 128 nM; in assay [2], 455 nM. For `O=C(NO)c1cc2cc(CNCc3ccccc3)ccc2s1`, the IC50 in assay [2] stood at 475 nM. Consider `COc1ccc(CC(=O)Nc2ccc3cc(C(=O)NO)sc3c2)cc1`, for which the results for the half-maximal inhibitory concentration (IC50) (against Histone deacetylase 1 [1]; in assay [2]) were 20 nM and 205 nM, respectively. With `CC[C@@H](C(=O)Nc1ccc2cc(C(=O)NO)sc2c1)c1ccccc1`, the IC50 against Histone deacetylase 1 [1] came out at 60 nM; in assay [2] it was 530 nM. The like results for `O=C(Cc1ccc(F)cc1)Nc1ccc2cc(C(=O)NO)sc2c1` were, in that order, 20 nM and 230 nM.

With `O=C(Cc1ccccc1)Nc1ccc2cc(C(=O)NO)sc2c1`, the IC50 against Histone deacetylase 1 [1] is 10 nM; in assay [2], 220 nM. The matching figures for `O=C(Nc1ccccc1)c1ccc2sc(C(=O)NO)cc2c1`: 600 nM and 6140 nM.

For the compound `O=C(NO)c1csc2ccccc12`, the inhibition – broadly, the relative decrease from the control value, in per cent – against Histone deacetylase 1 [3] is 38%. `O=C(NO)c1cc2cc(CNc3ccccc3)ccc2s1`: the IC50 was 175 nM against Histone deacetylase 1 [1] and 4870 nM in assay [2]. With `O=C(NO)c1cccs1`, the IC50 at Histone deacetylase 1 [1] amounted to 6600 nM. On to `O=C(NCc1ccccc1)c1ccc2cc(C(=O)NO)sc2c1`, for which the IC50 against Histone deacetylase 1 [1] was 55 nM; in assay [2], 1100 nM.

`O=C(NCCc1ccccc1)c1ccc2sc(C(=O)NO)cc2c1`: the half-maximal inhibitory concentration (IC50) stood at 155 nM against Histone deacetylase 1 [1] and 5330 nM in assay [2]. For the compound `O=C(NO)c1cc2cc(CNCCc3ccccc3)ccc2s1`, the 50% inhibitory concentration (IC50) against Histone deacetylase 1 [1] is 200 nM; in assay [2], 945 nM. The like results for `O=C(NCc1ccc2cc(C(=O)NO)sc2c1)c1ccccc1` were, in that order, 10 nM and 190 nM. The like results for `CCC(C(=O)Nc1ccc2cc(C(=O)NO)sc2c1)c1ccccc1` (stereo unspecified) were, in that order, 40 nM and 225 nM.

As for `O=C(NCc1ccccc1)c1ccc2sc(C(=O)NO)cc2c1`, the concentration for half-maximal inhibition (IC50) at Histone deacetylase 1 [1] stood at 75 nM; in assay [2] it was 1700 nM. For the compound `O=C(NO)c1cc2ccc(CNc3ccccc3)cc2s1`, the concentration for half-maximal inhibition (IC50) against Histone deacetylase 1 [1] was found to be 45 nM; in assay [2] it was 1780 nM. The matching figures for `O=C(NC(c1ccccc1)c1ccccc1)c1ccc2cc(C(=O)NO)sc2c1`: 285 nM and 2960 nM. Regarding `O=C(Nc1ccc2cc(C(=O)NO)sc2c1)c1ccccc1`, the 50% inhibitory concentration (IC50) in assay [2] amounted to 2900 nM.

On to `O=C(Cc1ccccc1)Nc1ccc2sc(C(=O)NO)cc2c1`, for which the concentration for half-maximal inhibition (IC50) on Histone deacetylase 1 [1] is 30 nM; in assay [2] it was 1160 nM. `CC[C@H](C(=O)Nc1ccc2cc(C(=O)NO)sc2c1)c1ccccc1`: the half-maximal inhibitory concentration (IC50) on Histone deacetylase 1 [1] was found to be 20 nM; in assay [2], 140 nM. For `O=C(NO)c1cc2ccc(CNCc3ccccc3)cc2s1`, the half-maximal inhibitory concentration (IC50) was determined as 50 nM against Histone deacetylase 1 [1] and 160 nM in assay [2].

For `O=C(NO)c1ccsc1`, at Histone deacetylase 1 [1], the IC50 was found to be 9700 nM. Regarding `O=C(Cc1ccccc1)NCc1ccc2cc(C(=O)NO)sc2c1`, the IC50 against Histone deacetylase 1 [1] came out at 70 nM; in assay [2], 1220 nM.
